# Screens: PubChem BioAssay, several laboratories
# A selection: hits, their analogues and other compounds. The true share with any hit is near 1.2%.
# thrombin 1536: thrombin (human) inhibition; actives 0.26% (n = 220,000); alpha-thrombin, Boc-VPR-AMC fluorogenic substrate cleavage; inhibition, % at 5 µM; P00734;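 active means inhibition at or above 40%; inactive means inhibition below 40%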;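 further: 0% = enzyme with no compound and 100% = wells without enzyme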
#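 Material: human alpha-thrombin protein. Incubation: reaction at ambient temperature. Technique: fluorescence of released AMC, ex 355 nm, em 460 nm. Control set: no-compound enzyme wells and no-enzyme blanks. Also added: Boc-VPR-AMC substrate, 15 µM final. Buffer or medium: pH 7.5 Tris (50 mM) with NaCl 150 mM, Tween 20 0.05%.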
# KLK5 inh: blocks human kallikrein 5 protease activity; actives 0.59% (n = 210,000); recombinant hK5, fluorogenic AMC substrate cleavage; Q9Y337; inhibition, % at 5 µM;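 active means inhibition of 40% or more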;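 further: 0% = enzyme controls without compound and 100% = no-enzyme blanks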
# Target sequence (Q9Y337 67-293 limits assumed): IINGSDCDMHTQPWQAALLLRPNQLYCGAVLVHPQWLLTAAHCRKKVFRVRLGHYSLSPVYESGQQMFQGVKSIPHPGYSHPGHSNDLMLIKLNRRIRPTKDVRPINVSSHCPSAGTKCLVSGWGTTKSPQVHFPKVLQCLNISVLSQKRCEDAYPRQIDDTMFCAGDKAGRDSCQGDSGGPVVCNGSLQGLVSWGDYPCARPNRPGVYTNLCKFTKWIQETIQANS
# Furin inh: human furin inhibition; P09958; purified furin, fluorogenic substrate cleavage; inhibition, % at 20 µM or 30 µM; actives 0.061% (n = 220,000); AID 463115; in the data active means inhibition above about 25%
# PERK inh: inhibitors of human PERK kinase. CHO PERK-DD fusion, SEAP luminescence translation reporter. inhibition, % at 5.6 µM. actives 0.17% (n = 220,000). AID 1416;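 active means inhibition above the mean inhibition of all tested compounds plus 3 SD, set separately per screening campaign, cut at about 2.9% in these data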;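 further: PERK kinase domain activated by AP20187 dimerizer at 100 nM; 0% = DMSO with dimerizer and 100% = rapamycin at 8.4 µM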
# FXIIa inh: inhibitors of human coagulation factor XIIa; AID 800; purified FXIIa, Boc-QGR-AMC fluorogenic substrate, 2 h; actives 0.3% (n = 220,000); inhibition, % at 5 µM; P00748; in the data active means inhibition above about 40%;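 further: 0% = enzyme with no compound and 100% = blank without enzyme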
# FXIa inh: factor XIa (human) inhibition; purified FXIa, Boc-Glu-Ala-Arg-AMC fluorogenic substrate; P03951; actives 0.14% (n = 220,000); inhibition, % at 5 µM;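 active means inhibition of at least 40%; inactive means inhibition below 40%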;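 further: fluorescence of freed AMC excited at 355 nm; 0% = enzyme without compound and 100% = no enzyme blank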
# Active calls of the source: *; . = no result shown.
SMILES,thrombin 1536,KLK5 inh,Furin inh,PERK inh,FXIIa inh,FXIa inh
COc1cc(OC)c(NS(=O)(=O)c2cccc(C(=O)OCC(=O)NCC3CCCO3)c2)cc1Cl (stereo not given),3,-4,-20,1,5,-1
O=C1c2ccccc2C(Nc2ccc3c(c2)OCCO3)N1c1ccccn1 (stereo not given),9,51*,-6,0,13,0
Cc1ccc(C(=O)N2CCSC2=S)cc1,7,23,-31,1,15,29
CCCc1nc2n[nH]c(N)c2c2c1CCC2,3,-4,-11,0,55*,35
COc1ccc(N(C(=O)c2ccco2)S(=O)(=O)c2ccc(F)cc2)cc1,42*,0,-6,1,14,9
CC/C=C/C(=O)N1CC2(CC(c3cccc(NC(=O)CCCCC)c3)=NO2)C[C@H]1C(N)=O (stereo not given in full),-2,31,1,.,16,42*
Cc1cc(C)n(CC2CC(=O)N(c3ccc(Cl)cc3)C2=O)n1 (stereo not given),0,2,-32,1,6,9
N/C(=N\OC(=O)c1ccc(Cl)c(Cl)c1)c1cccnc1,-5,-17,-10,0,-13,-16
O=C(CSc1ccccn1)Nc1ccc(Cl)cn1,3,.,-16,0,30,16
CCC(=O)N/C(=N/c1nc(C)cc(C)n1)Nc1ccccc1,4,7,-5,-1,12,8
Cc1ccc(S(=O)(=O)N(CC(=O)NCCSCc2ccco2)c2ccc(F)cc2)cc1,1,.,-26,3.2*,4,-1
CCCC(=O)n1nc(-c2cccnc2)nc1NCc1cccs1,100*,.,-16,2,13,7
Cc1cccc(C(=O)Nc2sc(C)c(-c3ccccc3)c2C#N)c1,53*,56*,-15,-1,6,10
Cc1ncc(C(=O)O)c(C(=O)O)c1N,1,25,-21,1,12,-1
CCCCC(=O)Nc1cc(C(=O)NCCc2ccccc2)ccc1Cl,18,63*,-12,0,19,3
O=c1c2ccccc2nnn1CSc1nc2cc(Cl)ccc2c(=O)n1Cc1ccco1,.,.,4,1,.,.
Cc1cc(-c2ccco2)n(CC(=O)O)n1,-1,115*,-16,2,-3,-4
Cc1c(C)n(CCC#N)c2ccccc12,-9,-14,-3,0,43*,32
CCN(CC)CCCNCC(=O)Nc1ccc2c(c1)CCC2,1,0,-8,0,3,-2
CCN(CC)CCNC(=O)c1cccc(NC(=O)C(=O)c2cc(Br)ccc2NC(C)=O)c1,.,-5,-15,0,2,0
C=C(C)CC1N(c2cccc(OC)c2)C(=O)C2C(C(=O)O)C3C=CC21O3 (stereo not given),-4,45*,-10,-1,-4,-8
COc1ccc(N(C(=O)C(C)C)S(=O)(=O)c2cccc([N+](=O)[O-])c2)cc1,-6,-16,-19,1,3,-9
CC12CCC(C(=O)NCc3ccc(F)cc3)(OC1=O)C2(C)C (stereo not given),4,0,-28,1,4,-1
Cc1ccc(C(=O)NCCNS(C)(=O)=O)cc1,11,-5,-12,1,-2,-3
CCOC(=O)c1c(NC(=O)CSc2ncccn2)sc2c1CCN(Cc1ccccc1)C2,39,43*,2,-2,5,6
SMILES,thrombin 1536,KLK5 inh,Furin inh,PERK inh,FXIIa inh,FXIa inh
COc1ccc2ncc(OC(C)=O)cc2c1,40*,-21,-18,1,15,8
CC(/C=N/NC(=O)c1cc(-c2cccn2C)n[nH]1)=C\c1ccccc1,21,57*,-7,0,36,53*
CC(C)c1ccc(NC(=O)COc2ccccn2)cc1,89*,21,-4,0,26,31
COc1ccc(-n2ncc3c(NCc4ccccn4)ncnc32)cc1,3,-9,-12,1,44*,25
Cc1cc2c(NC(=O)Nc3ccccc3)cccc2nn1,2,57*,0,1,35,33
O=C(CCl)Nc1cc2[nH]c(=O)[nH]c2cc1Br,-7,-2,-24,1,8,-4
Cc1noc(NS(=O)(=O)c2ccc(NC(=O)c3ccc(N4C(=O)c5ccccc5C4=O)cc3)cc2)c1C,-1,0,-33,1,8,1
COc1cccc(CC2(CO)CCCN(CC3=Cc4cc(Cl)ccc4OC3)C2)c1 (stereo not given),-8,-3,-31,0,2,-3
CCCSCCCNC(=O)CC1Oc2ccccc2NC1=O (stereo not given),-7,-19,-23,0,9,-1
Cc1nc2ccccc2c(=O)n1Cc1ccco1,0,-3,-30,1,7,-7
COCCCNC(=O)C(F)(F)C(F)(F)C(=O)NCCCOC,9,122*,-28,1,27,19
CCOC(=O)c1[nH]c2ccccc2c1NC(=O)c1ccc(S(=O)(=O)N(C)C)cc1,-2,-11,-14,-1,7,0
Cc1ccc(OC(F)F)c(NC(=O)Nc2cccc(C(F)(F)F)c2)c1,19,56*,-11,1,20,8
COc1ccccc1C(=O)Oc1ccc(C(C)(C)C)cc1,0,-5,-9,1,2,-6
Brc1ccccc1/C=N/Nc1ccc2ccccc2n1,-12,-2,-15,1,9,1
COc1ccc(OC)c(NC(=O)c2nc(-c3ccccc3)oc2C)c1,-8,2,-17,0,12,3
CN(C(=O)CSc1nnc(C(F)(F)F)n1N)C1CCS(=O)(=O)C1 (stereo not given),20,8,-6,0,16,11
O=C(Nc1nc(=O)n(C(=O)c2cccc(C(F)(F)F)c2)s1)c1ccccc1,0,4,-40,1,11,3
N#Cc1cc2cc3ccccc3nc2n2c(=O)c3ccccc3nc12,0,-6,-4,0,16,6
O=C(Cn1nc(-c2ccc(Cl)cc2)ccc1=O)NCC1CCCO1 (stereo not given),17,51*,-31,1,16,6
O=C1c2ccccc2C(=O)N1CCc1nc2ccccc2c(=O)n1Cc1ccco1,11,57*,-9,0,29,2
Cc1cc2c(c(=O)n1C)C(Cc1ccccc1)C(C#N)=C(N)O2 (stereo not given),-2,11,-21,0,45*,14
NS(=O)(=O)c1ccc(NC(=O)Nc2ccc(Cl)cc2)cc1,-1,44*,-15,0,6,0
COc1ccc2c(c1O)-c1ccccc1CCN(C)C2,1,2,-16,0,9,5
